ChEMBL document CHEMBL4219195, “Discovery of a quinoline-based phenyl sulfone derivative as an antitrypanosomal agent” (Bioorg Med Chem Lett, 2018)
Calls of active or inactive are those of the source. The rule behind the calls is not given here.

Key:
HepG2 = test: Cytotoxicity against human HepG2 cells assessed as decrease in cell viability after 72 hrs by MTT assay; assay type: cell-based; conditions: HepG2, 72 h
Summary of the method: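 HepG2 cells kept in DMEM:F12 with 10% FBS, pen/strep and 0.0125% Tween 80 at 37°C, 5% CO2. Cells trypsinized, seeded at 5 × 10⁵ cells/mL and left ~24 h, then given compounds in DMSO for 72 h. Medium replaced with MTT-containing medium for 1.5 h; formazan dissolved in DMSO; A550. Triplicates. Controls: 10% SDS, podophyllotoxin.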

[1] = target: Rhodesain (Trypanosoma brucei rhodesiense) (UniProt Q95PM0); test: Inhibition of Trypanosoma brucei rhodesain expressed in Pichia pastoris at 20 uM using Z-phe-Arg-AMC as substrate preincubated for 1 hr followed by substrate addition by fluorescence assay
Summary of the method: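 Enzyme at 0.8 nM final with compound at 20 μM final, 1 h preincubation in 50 mM sodium acetate pH 5.5 with 2 mM DTT and 0.01% Triton X-100. Z-Phe-Arg-AMC (10 μM) then added. Cleavage rate (RFU/sec) read at 25 °C, ex 355/em 460 nm. E-64 (10 μM) served as 100% inhibition control.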

Trypanosoma brucei [2] = test: Antitrypanosomal activity against Trypanosoma brucei 427 bloodstream forms assessed as parasitic growth inhibition after 48 hrs by alamar blue assay; assay type: functional, organism-based; conditions: Trypanosoma brucei, 427, 48 h
Summary of the method: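 Bloodstream forms in supplemented HMI-9 medium (10% FBS, 10% Serum Plus, cysteine, hypoxanthine, β-mercaptoethanol, thymidine, pyruvate, bathocuproinesulfonate, Tween 80), 5 × 10³ cells/well, compound exposure 48 h in DMSO. Alamar blue then added, 4 h at 37°C; fluorescence ex 530/em 590 nm. Triplicates; IC50 from 0.3–50 μM range; suramin positive control.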

Rhodesain = Rhodesain (Trypanosoma brucei rhodesiense, UniProt Q95PM0); test: Inhibition of Trypanosoma brucei rhodesain expressed in Pichia pastoris using Z-phe-Arg-AMC as substrate preincubated for 1 hr followed by substrate addition by fluorescence assay
Summary of the method: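 Rhodesain at 0.8 nM final was pre-incubated 1 h with compound at 20 μM final in 50 mM sodium acetate pH 5.5, 2 mM DTT, 0.01% Triton X-100. Then 10 μM Z-Phe-Arg-AMC was added, and cleavage was read as RFU/sec at 25 °C (ex 355/em 460 nm). E-64 (10 μM) defined 100% inhibition.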

[3] = target: Rhodesain (Trypanosoma brucei rhodesiense) (UniProt Q95PM0); test: Inhibition of Trypanosoma brucei rhodesain expressed in Pichia pastoris assessed as rato of Kinact to Ki using Z-phe-Arg-AMC as substrate preincubated for 1 hr followed by substrate additon by fluorescence assay
Summary of the method: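 Time-dependent inactivation study: rhodesain mixed with inhibitor (0, 0.06, 0.12, 0.24, 0.97, 3.9 μM) in assay buffer (50 mM sodium acetate pH 5.5, 2 mM DTT, 0.01% Triton X-100). Aliquots drawn every 10 min, assayed with 10 μM Z-Phe-Arg-AMC, RFU/sec followed 7 min at 25 °C (ex 355/em 460 nm). Analysed by pseudo-first-order inhibition plots.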

[4] = target: Procathepsin L (Homo sapiens) (UniProt P07711); test: Inhibition of human liver cathepsin L using Z-phe-Arg-AMC as substrate at 0.1 to 125 uM preincubated for 1 hr followed by substrate addition by fluorescence assay
Summary of the method: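 Human liver CatL at 0.58 nM in 400 mM sodium acetate pH 5.5 with 8 mM DTT, 4 mM EDTA and 0.01% Triton X-100. Enzyme and compound preincubated 1 h, then Z-Phe-Arg-AMC (20 μM) added. AMC fluorescence rate read at ex 355/em 460 nm, 25 °C.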

Trypanosoma brucei [5] = test: Antitrypanosomal activity against luciferase expressing Trypanosoma brucei STIB795 bloodstream forms infected in NMRI mouse assessed as parasitic growth inhibition at 50 to 100 mg/kg, ip administered for 4 consecutive days starting at 3 days post infection measured at 24 hrs post dose by live imaging analysis; assay type: functional, organism-based
Summary of the method: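 Groups of four female mice, each inoculated ip with 1 × 10⁴ bloodstream forms. Groups: control, 50 mg/kg/day and 100 mg/kg/day. Dosing ip in water plus 10% DMSO began 3 days post-infection. Parasitemia followed by live imaging. Moribund mice euthanized once parasitemia was detected.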

Rhodesain (Trypanosoma brucei rhodesiense), sequence (Q95PM0 1-450): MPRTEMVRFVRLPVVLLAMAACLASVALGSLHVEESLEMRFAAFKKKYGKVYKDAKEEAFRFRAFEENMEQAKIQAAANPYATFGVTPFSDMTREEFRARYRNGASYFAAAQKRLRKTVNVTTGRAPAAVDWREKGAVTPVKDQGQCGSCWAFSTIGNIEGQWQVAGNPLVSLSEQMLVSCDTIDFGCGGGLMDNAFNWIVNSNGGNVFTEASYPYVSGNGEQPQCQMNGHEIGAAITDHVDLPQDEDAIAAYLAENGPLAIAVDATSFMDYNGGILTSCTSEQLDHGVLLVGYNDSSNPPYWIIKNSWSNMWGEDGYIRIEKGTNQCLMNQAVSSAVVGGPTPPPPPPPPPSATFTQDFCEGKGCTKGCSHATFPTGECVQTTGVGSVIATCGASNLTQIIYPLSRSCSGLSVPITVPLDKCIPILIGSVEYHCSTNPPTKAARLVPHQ
Rhodesain, sequence (Q95PM0 whole entry): as the sequence (Q95PM0 1-450) above
Procathepsin L (Homo sapiens), sequence (P07711 114-333 limits assumed): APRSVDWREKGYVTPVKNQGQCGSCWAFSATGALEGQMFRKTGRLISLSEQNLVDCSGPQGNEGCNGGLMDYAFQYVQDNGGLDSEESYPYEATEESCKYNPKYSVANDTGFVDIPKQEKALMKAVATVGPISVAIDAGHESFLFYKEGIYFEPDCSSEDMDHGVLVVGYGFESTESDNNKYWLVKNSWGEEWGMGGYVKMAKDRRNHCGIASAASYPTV

SMILES | inhibition [1] | IC50 (Trypanosoma brucei [2]) [µM] | IC50 (HepG2) [µM] | IC50 (Rhodesain) [µM] | Ratio [3] [M⁻¹ s⁻¹] | inhibition [4] | Activity (Trypanosoma brucei [5])
CC(C)c1ccc(OC(=O)Cc2ccc(OC/C=C/S(=O)(=O)c3ccccc3)cc2)cc1 | inactive | > 20 | > 20 |  |  |  | 
CC(C)CCC[C@@H](C)[C@H]1CC[C@H]2[C@@H]3CC[C@H]4C[C@@H](OC(=O)Cc5ccc(OC/C=C/S(=O)(=O)c6ccccc6)cc5)CC[C@]4(C)[C@H]3CC[C@]12C | inactive | > 20 | > 20 |  |  |  | 
O=C(Cc1ccc(OC/C=C/S(=O)(=O)c2ccccc2)cc1)Oc1ccc(C(F)(F)F)cc1 | inactive | > 20 | > 20 |  |  |  | 
CC1(C)C2CC=C(CCOC(=O)Cc3ccc(OC/C=C/S(=O)(=O)c4ccccc4)cc3F)C1C2 (configuration not stated) | inactive | 7.03 | > 20 |  |  |  | 
O=C(Cc1ccc(OC/C=C/S(=O)(=O)c2ccccc2)cc1)Oc1ccc(Cc2ccccc2)cc1 | inactive | 1.47 | > 80 |  |  |  | 
CC1(C)C2CC[C@]1(C)C(NC(=O)Cc1ccc(OC/C=C/S(=O)(=O)c3ccccc3)cc1)C2 (some centres not stated) | inactive | 10.8 | > 20 |  |  |  | 
O=C(N[C@H](/C=C/S(=O)(=O)c1ccccc1)CCc1ccccc1)c1cccc2cccnc12 | Active | 5.97 | > 80 | 0.8 | 99 | inactive | 
O=C(Cc1ccc(OC/C=C/S(=O)(=O)c2ccccc2)cc1)NC12CC3CC(CC(C3)C1)C2 | inactive | 11.7 | > 20 |  |  |  | 
COc1cc([C@@H]2c3cc4c(cc3[C@H](O)[C@H]3COC(=O)[C@H]23)OCO4)cc(OC)c1OC [PODOFILOX] |  |  | 0.008 |  |  |  | 
CCCN1CCC(NC(=O)Cc2ccc(OC/C=C/S(=O)(=O)c3ccccc3)cc2)CC1 | inactive | > 20 | > 20 |  |  |  | 
CC1=C[C@@H](OC(=O)Cc2ccc(OC/C=C/S(=O)(=O)c3ccccc3)cc2)C2C[C@H]1C2(C)C | inactive | > 20 | > 20 |  |  |  | 
CC1(C)[C@H]2CC=C(CCOC(=O)Cc3ccc(OC/C=C/S(=O)(=O)c4ccccc4)c(Cl)c3)[C@@H]1C2 | inactive | 3.04 | > 80 |  |  |  | 

Continued, in another order:

inhibition [1] | IC50 (Trypanosoma brucei [2]) [µM] | SMILES | IC50 (HepG2) [µM] | IC50 (Rhodesain) [µM] | Ratio [3] [M⁻¹ s⁻¹] | inhibition [4] | Activity (Trypanosoma brucei [5])
inactive | 7.16 | CC1(C)C2CC[C@]1(C)C(OC(=O)Cc1ccc(OC/C=C/S(=O)(=O)c3ccccc3)cc1)C2 (some centres not stated) | > 20 |  |  |  | 
inactive | 5.45 | C[C@H](NC(=O)Cc1ccc(OC/C=C/S(=O)(=O)c2ccccc2)cc1)c1ccc2ccccc2c1 | > 20 |  |  |  | 
inactive | > 20 | CN1CCC(NC(=O)Cc2ccc(OC/C=C/S(=O)(=O)c3ccccc3)cc2)CC1 | > 20 |  |  |  | 
 | 0.004 | Cc1ccc(C(=O)Nc2ccc(S(=O)(=O)O)c3cc(S(=O)(=O)O)cc(S(=O)(=O)O)c23)cc1NC(=O)c1cccc(NC(=O)Nc2cccc(C(=O)Nc3cc(C(=O)Nc4ccc(S(=O)(=O)O)c5cc(S(=O)(=O)O)cc(S(=O)(=O)O)c45)ccc3C)c2)c1 [SURAMIN] |  |  |  |  | 
inactive | 2.18 | O=C(Cc1ccc(OC/C=C/S(=O)(=O)c2ccccc2)cc1)Oc1ccc2cc(Br)ccc2c1 | > 80 |  |  |  | 
inactive | 2.01 | CC1(C)[C@H]2CC=C(CCOC(=O)Cc3ccc(OC/C=C/S(=O)(=O)c4ccccc4)cc3)[C@@H]1C2 | > 80 |  |  |  | 
inactive | 6.04 | O=C(Cc1ccc(OC/C=C/S(=O)(=O)c2ccccc2)cc1)Oc1ccc(C2CCCC2)cc1 | > 20 |  |  |  | 
inactive | 5.62 | C[C@H](OC(=O)Cc1ccc(OC/C=C/S(=O)(=O)c2ccccc2)cc1)c1ccc2ccccc2c1 | > 20 |  |  |  | 
inactive | 0.76 | O=C(Cc1ccc(OC/C=C/S(=O)(=O)c2ccccc2)cc1)Nc1cccc2cccnc12 | > 80 |  |  |  | inactive
inactive | 5.63 | O=C(Cc1ccc(OC/C=C/S(=O)(=O)c2ccccc2)cc1)OC1CCC[C@@H]2CCCC[C@H]12 (some centres not stated) | > 20 |  |  |  | 
inactive | 4.04 | CC1(C)[C@@H]2CC[C@@](C)(C2)[C@@H]1OC(=O)Cc1ccc(OC/C=C/S(=O)(=O)c2ccccc2)cc1 | 11.9 |  |  |  | 
inactive | > 20 | CC1(C)C2CC=C(COC(=O)Cc3ccc(OC/C=C/S(=O)(=O)c4ccccc4)cc3)C1C2 (configuration not stated) | > 20 |  |  |  | 
